In ChEMBL document CHEMBL1687720 (Antimicrob Agents Chemother, 2009) one finds Activity and FIC50 data, which are given here for three compounds.

Experiment [1] concerns A549. Kind of experiment: Effect on glutathione peroxidase expression in human A549 cells assessed as transcript level at 5 µM after 24 hrs by RT-qPCR analysis relative to untreated control.
Experiment [2] relates to A549. As to the kind of experiment: Effect on glutathione reductase expression in human A549 cells assessed as transcript level at 24 nM after 24 hrs by RT-qPCR analysis relative to untreated control. Type of experiment: functional. To be noted: in the assay text read “24 µM” for “24 nM”. The gist of the method:
(§1)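 A549 cells are seeded at 2.5 × 10^5 per 25-cm2 well. At 40–45% confluence they are treated for 24 h with 166 or 662 μM, 158 or 315 μM, or 5 or 24 μM compound; controls receive <5% DMSO. Total RNA is DNase-treated and qRT-PCR is run in quadruplicate. Values are normalized to GAPDH and given as % of untreated control.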

Experiment [3] deals with Plasmodium falciparum. Kind of experiment: Upregulation of glutathione synthetase mRNA level in Plasmodium falciparum 3D7 trophozoites at 126 nM after 12 hrs by RT-qPCR analysis relative to untreated control. In kind it is functional. The gist of the method:
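Synchronized 3D7 trophozoites in RPMI/Albumax culture at 37°C under 3% O2, 3% CO2 were exposed 12, 15 or 18 h, then harvested by 0.02% saponin lysis. RNA was reverse-transcribed and analyzed by real-time PCR in quadruplicate. Quantification used ΔΔCT with 18S rRNA reference (LDH also checked), expressed as % of untreated control.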

Experiment [4] deals with A549. Kind of experiment: Inhibition of glutathione S-transferase in human A549 cells assessed as enzyme activity at 5 µM after 24 hrs relative to untreated control. On the set-up: scale not given: the % may be the effect or the level left.
The subject of the next experiment is Plasmodium berghei. As to the kind of experiment: Antimalarial activity against Plasmodium berghei infected in mouse assessed as reduction in parasite load at 10 mg/kg for 4 days treated postinfection measured on day 4. In kind it is functional. On the set-up: scale not given: the % may be the effect or the level left. The gist of the method:
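Murine Plasmodium berghei infection model. Compound given subcutaneously at 10 mg/kg for 4 days after infection, 13 treated mice and 13 controls. Parasitemia is compared with untreated controls, with significance by Fisher's exact test.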

Experiment [5] concerns A549. Kind of experiment: Effect on glutathione peroxidase expression in human A549 cells assessed as transcript level at 24 nM after 24 hrs by RT-qPCR analysis relative to untreated control. To be noted: in the assay text read “24 µM” for “24 nM”. Type of experiment: functional. In outline:
as §1

Experiment [6] has as its system Plasmodium falciparum. Kind of experiment: Downregulation of gamma-glutamylcysteine synthetase mRNA level in Plasmodium falciparum 3D7 trophozoites at 126 nM after 15 hrs by RT-qPCR analysis relative to untreated control. Type of experiment: functional. The gist of the method:
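P. falciparum 3D7 trophozoites are exposed to 126 nM compound for 12, 15 or 18 h, then harvested by saponin lysis at 37°C. RNA is extracted and reverse-transcribed, and transcripts are quantified by real-time PCR in quadruplicate. Analysis uses ΔΔCT with 18S rRNA as reference (LDH also checked), expressed as % of untreated control.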

In experiment [7] the target is T1, Thioredoxin reductase (Homo sapiens, UniProt Q16881+Q9NNW7+Q86VQ6). As to the kind of experiment: Inhibition of thioredoxin reductase in human A549 cells assessed as enzyme activity at 24 µM after 24 hrs by DTNB assay relative to untreated control. On the set-up: scale not given: the % may be the effect or the level left.
The subject of experiment [8] is A549. Kind of experiment: Inhibition of glutathione S-transferase in human A549 cells assessed as enzyme activity at 166 µM after 24 hrs relative to untreated control. On the set-up: scale not given: the % may be the effect or the level left.
Experiment [9] relates to A549. Kind of experiment: Inhibition of glutathione peroxidase in human A549 cells assessed as enzyme activity at 662 µM after 24 hrs relative to untreated control. On the set-up: scale not given: the % may be the effect or the level left.
The subject of experiment [10] is A549. As to the kind of experiment: Effect on thioredoxin reductase expression in human A549 cells assessed as transcript level at 662 nM after 24 hrs by RT-qPCR analysis relative to untreated control. To be noted: in the assay text read “662 uM” for “662 nM”. In kind it is functional. In outline:
as §1

Experiment [11] relates to Plasmodium falciparum. As to the kind of experiment: Antiplasmodial activity against chloroquine-resistant Plasmodium falciparum K1 in presence of chloroquine. Type of experiment: functional.
The target of experiment [12] is T2, Glutathione reductase, mitochondrial (Homo sapiens) (UniProt P00390).
T2 sequence (whole entry): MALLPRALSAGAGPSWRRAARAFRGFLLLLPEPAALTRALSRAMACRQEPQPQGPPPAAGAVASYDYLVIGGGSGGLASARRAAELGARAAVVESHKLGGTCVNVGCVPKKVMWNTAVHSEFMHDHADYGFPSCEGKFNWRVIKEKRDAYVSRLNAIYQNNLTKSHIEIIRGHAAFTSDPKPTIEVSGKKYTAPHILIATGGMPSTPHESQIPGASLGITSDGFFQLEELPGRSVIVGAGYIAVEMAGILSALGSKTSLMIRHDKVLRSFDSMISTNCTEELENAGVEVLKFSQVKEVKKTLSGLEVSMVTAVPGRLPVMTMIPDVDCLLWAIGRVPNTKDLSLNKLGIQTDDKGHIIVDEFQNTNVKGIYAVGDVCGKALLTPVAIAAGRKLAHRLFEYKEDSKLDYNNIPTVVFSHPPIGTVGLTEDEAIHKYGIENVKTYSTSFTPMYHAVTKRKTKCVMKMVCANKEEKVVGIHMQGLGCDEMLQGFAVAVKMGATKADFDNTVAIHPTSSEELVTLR
Kind of experiment: Inhibition of glutathione reductase in human A549 cells assessed as enzyme activity at 662 µM after 24 hrs relative to untreated control. On the set-up: scale not given: the % may be the effect or the level left.

For experiment [13], the system named is A549. Kind of experiment: Effect on glutathione S-transferase expression in human A549 cells assessed as transcript level at 166 nM after 24 hrs by RT-qPCR analysis relative to untreated control. Type of experiment: functional. To be noted: in the assay text read “166 µM” for “166 nM”. The gist of the method:
as §1

In experiment [14] the test system is A549. As to the kind of experiment: Effect on glutathione S-transferase expression in human A549 cells assessed as transcript level at 158 nM after 24 hrs by RT-qPCR analysis relative to untreated control. To be noted: in the assay text read “158 µM” for “158 nM”. In kind it is functional. In outline:
as §1

Experiment [15] concerns the target T1, Thioredoxin reductase. As to the kind of experiment: Inhibition of thioredoxin reductase in human A549 cells assessed as enzyme activity at 315 µM after 24 hrs by DTNB assay relative to untreated control. On the set-up: scale not given: the % may be the effect or the level left.
The subject of experiment [16] is A549. As to the kind of experiment: Effect on thioredoxin reductase expression in human A549 cells assessed as transcript level at 315 nM after 24 hrs by RT-qPCR analysis relative to untreated control. Type of experiment: functional. To be noted: in the assay text read “315 µM” for “315 nM”. The gist of the method:
as §1

For experiment [17], the system named is A549. As to the kind of experiment: Effect on glutathione peroxidase expression in human A549 cells assessed as transcript level at 158 nM after 24 hrs by RT-qPCR analysis relative to untreated control. Type of experiment: functional. To be noted: in the assay text read “158 µM” for “158 nM”. The gist of the method: as §1
Experiment [18] addresses T2, Glutathione reductase, mitochondrial (Homo sapiens). Kind of experiment: Inhibition of glutathione reductase in human A549 cells assessed as enzyme activity at 315 µM after 24 hrs relative to untreated control. On the set-up: scale not given: the % may be the effect or the level left.

Structures are written as SMILES.

As to `O=c1oc2c(O)c(O)c(O)c3c(=O)oc4c(O)c(O)c(O)c1c4c23` [CORULEOELLAGIC ACID], the Activity in the experiment with A549 [1] was found to be 51%; in the experiment on A549 [2] it was 84%; in the experiment on Plasmodium falciparum [3] it was 128%; in the experiment with A549 [4], 101%; in the experiment with Plasmodium berghei, 84%; in the experiment with A549 [5] it was 71%. The Activity is 25% in the experiment on Plasmodium falciparum [6] and 45% at Thioredoxin reductase [7].
With `O=c1oc2c(O)c(O)cc3c(=O)oc4c(O)c(O)cc1c4c23` [ELLAGIC ACID], the Activity with A549 [8] turned out to be 109%; in the experiment with A549 [9], 125%; in the experiment with A549 [10], 131%; in experiment [12], 85%; with A549 [13], 122%. In the experiment with Plasmodium falciparum [11], the FIC50 turned out to be 1.
`O=c1oc2c(O)c(O)c(O)c3c(=O)oc4c(O)c(O)cc1c4c23` [FLAVELLAGIC ACID]: the Activity in the experiment with A549 [14] turned out to be 115%; at Thioredoxin reductase [15] it was 115%; in the experiment with A549 [16], 61%; in the experiment with A549 [17], 107%; in [18], 119%.
